# Measured values published in ChEMBL document CHEMBL1152495, “Synthesis and antimicrobial studies of novel methylene bridged benzisoxazolyl imidazo[2,1-b][1,3,4]thiadiazole derivatives” (2009).
# What was measured:
# Type in all cases: functional
# Pseudomonas aeruginosa [1] = assay: Antibacterial activity against Pseudomonas aeruginosa ATCC 10145 after 24 hrs by agar well diffusion method; conditions: ATCC 10145, 24 h
# In short: (§1)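 Agar well diffusion on Mueller Hinton agar (20 mL per dish), seeded homogeneously with liquid bacterial culture by spread plating. Samples loaded directly into wells, dimethylformamide as solvent control, ampicillin as reference drug. Plates incubated at 37 °C for 24 h. All determinations done in triplicate.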
# Aspergillus fumigatus [2] = assay: Antifungal activity against Aspergillus fumigatus after 72 hrs by agar well diffusion method
# In short: (§2)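 Fungi grown on Potato Dextrose Agar (20 mL per dish), seeded homogeneously with liquid culture by spread plating. Samples loaded directly into agar wells, with dimethylformamide as solvent control and clotrimazole as reference drug. Plates incubated at 25 °C for 72 h, triplicate determinations.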
# Bacillus subtilis [3] = assay: Antibacterial activity against Bacillus subtilis ATCC 6633 at 100 ug/ml after 24 hrs by agar well diffusion method; conditions: ATCC 6633, 24 h, read-out: IZ; in short: as §1
# Bacillus subtilis [4] = assay: Antibacterial activity against Bacillus subtilis ATCC 6633 after 24 hrs by agar well diffusion method; conditions: ATCC 6633, 24 h; in short: as §1
# Candida albicans [5] = assay: Antifungal activity against Candida albicans after 72 hrs by agar well diffusion method; in short: as §2
# Staphylococcus aureus [6] = assay: Antibacterial activity against Staphylococcus aureus ATCC 25923 at 100 ug/ml after 24 hrs by agar well diffusion method; conditions: ATCC 25923, 24 h, read-out: IZ; in short: as §1
# Escherichia coli [7] = assay: Antibacterial activity against Escherichia coli ATCC 35218 at 100 ug/ml after 24 hrs by agar well diffusion method; conditions: ATCC 35218, 24 h, read-out: IZ; in short: as §1
# Escherichia coli [8] = assay: Antibacterial activity against Escherichia coli ATCC 35218 after 24 hrs by agar well diffusion method; conditions: ATCC 35218, 24 h; in short: as §1
# Candida albicans [9] = assay: Antifungal activity against Candida albicans at 100 ug/ml after 72 hrs by agar well diffusion method; conditions: read-out: IZ; in short: as §2
# Staphylococcus aureus [10] = assay: Antibacterial activity against Staphylococcus aureus ATCC 25923 after 24 hrs by agar well diffusion method; conditions: ATCC 25923, 24 h; in short: as §1
# Pseudomonas aeruginosa [11] = assay: Antibacterial activity against Pseudomonas aeruginosa ATCC 10145 at 100 ug/ml after 24 hrs by agar well diffusion method; conditions: ATCC 10145, 24 h, read-out: IZ; in short: as §1
# Aspergillus fumigatus [12] = assay: Antifungal activity against Aspergillus fumigatus at 100 ug/ml after 72 hrs by agar well diffusion method; conditions: read-out: IZ; in short: as §2
SMILES,MIC (Pseudomonas aeruginosa [1]) [µg/mL],MIC (Aspergillus fumigatus [2]) [µg/mL],zone of inhibition at 100 µg/mL (Bacillus subtilis [3]) [mm],MIC (Bacillus subtilis [4]) [µg/mL],MIC (Candida albicans [5]) [µg/mL],zone of inhibition at 100 µg/mL (Staphylococcus aureus [6]) [mm],zone of inhibition at 100 µg/mL (Escherichia coli [7]) [mm],MIC (Escherichia coli [8]) [µg/mL],zone of inhibition at 100 µg/mL (Candida albicans [9]) [mm],MIC (Staphylococcus aureus [10]) [µg/mL],zone of inhibition at 100 µg/mL (Pseudomonas aeruginosa [11]) [mm],zone of inhibition at 100 µg/mL (Aspergillus fumigatus [12]) [mm]
O=c1oc2ccccc2cc1-c1nc2sc(Cc3noc4ccccc34)nn2c1Br,2.5,2.5,10,3,3,15,13,2.5,14,2,14,17
O=Nc1c(-c2cc3ccccc3oc2=O)nc2sc(Cc3noc4ccccc34)nn12,2.5,3.5,15,1.5,3,14,12,3,15,1.5,14,12
O=[N+]([O-])c1ccc(-c2cn3nc(Cc4noc5ccccc45)sc3n2)cc1,3.5,4,11,2.5,3.5,14,13,3,10,1.5,8,11
Brc1ccc(-c2nc3sc(Cc4noc5ccccc45)nn3c2Br)cc1,2,2.5,12,2.5,2.5,13,14,2,16,2,16,16
COc1ccc(-c2cn3nc(Cc4noc5ccccc45)sc3n2)cc1,3,2,14,2.5,3,10,12,3,15,3.5,11,19
O=[N+]([O-])c1ccc(-c2nc3sc(Cc4noc5ccccc45)nn3c2Br)cc1,3,4.5,12,2.5,4,11,10,3.5,9,2,11,8
O=Nc1c(-c2ccc([N+](=O)[O-])cc2)nc2sc(Cc3noc4ccccc34)nn12,3,4,14,1.5,2.5,12,9,3.5,17,1.5,11,11
Clc1ccc(-c2cn3nc(Cc4noc5ccccc45)sc3n2)cc1,3,1.5,17,0.5,3.5,12,18,1.5,11,2,12,16
Clc1ccc(-c2nc3sc(Cc4noc5ccccc45)nn3c2Br)cc1,2.5,4,18,0.5,3,17,15,2,15,1.5,12,10
O=Nc1c(-c2ccc(Cl)cc2)nc2sc(Cc3noc4ccccc34)nn12,2.5,2.5,14,1.5,3,10,13,3,15,2,15,17
